Legend:
[1] = biological target: Phosphatidylinositol 4,5-bisphosphate 3-kinase catalytic subunit alpha isoform (Homo sapiens, UniProt P42336); assay: Inhibition of PI3Kalpha (unknown origin) using PIP2/PS as substrate after 1 hr by luciferase-based luminescence assay
[2] = biological target: Serine/threonine-protein kinase mTOR (Homo sapiens, UniProt P42345); assay: Inhibition of mTOR (unknown origin) using GFP-4E-BP1 as substrate after 1 hr by TR-FRET assay
Homo sapiens = species: Homo sapiens; assay: Selectivity ratio of IC50 for mTOR (unknown origin) to IC50 for PI3Kalpha (unknown origin)
NCI-H1975 = assay: Cytotoxicity against human NCI-H1975 cells harboring PIK3CA mutant assessed as growth inhibition after 4 days by CellTiter-Glo luminescent cell viability assay; type: functional, cell-based; settings: NCI-H1975, 96 h
How it was run: (§1)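 Proliferation panel of human cancer lines carrying either a PIK3CA mutation or a PTEN deletion, with A549 as the one line carrying neither. Growth inhibition is reported as IC50.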

[3] = biological target: Phosphatidylinositol 4,5-bisphosphate 3-kinase catalytic subunit beta isoform (Homo sapiens, UniProt P42338); assay: Inhibition of PI3Kbeta (unknown origin) using PIP2/PS as substrate after 1 hr by luciferase-based luminescence assay
A549 = assay: Cytotoxicity against PTEN deletion mutant/PIK3CA mutant-deficient human A549 cells assessed as growth inhibition after 4 days by CellTiter-Glo luminescent cell viability assay; type: functional, cell-based; settings: A549, 96 h; how it was run: as §1
U-87 MG = assay: Cytotoxicity against human U87MG cells harboring PTEN deletion mutant assessed as growth inhibition after 4 days by CellTiter-Glo luminescent cell viability assay; type: functional, cell-based, U-87MG ATCC; settings: 96 h; how it was run: as §1
[4] = Apparent permeability across apical to basolateral side in human Caco2 cells at 10 uM after 1.5 hrs by LC/MS/MS analysis; type: ADME, cell-based; settings: Caco-2
[5] = Permeability of the compound after 5 hrs by PAMPA; type: physicochemical; settings: read-out: permeability
[6] = Inhibition of PI3K in human T47D cells assessed as inhibition of AKT phosphorylation at Ser 473 after 4 hrs by Western blot analysis; type: cell-based
[7] = Apparent permeability across basolateral to apical side in human Caco2 cells at 10 uM after 1.5 hrs by LC/MS/MS analysis; type: ADME, cell-based; settings: Caco-2
T47D = assay: Cytotoxicity against human T47D cells harboring PIK3CA mutant assessed as growth inhibition after 4 days by CellTiter-Glo luminescent cell viability assay; type: functional, cell-based; settings: 96 h; how it was run: as §1
[8] = biological target: Phosphatidylinositol 4,5-bisphosphate 3-kinase catalytic subunit gamma isoform (Homo sapiens, UniProt P48736); assay: Inhibition of PI3Kgamma (unknown origin) using PIP2/PS as substrate after 1 hr by luciferase-based luminescence assay
[9] = Cytotoxicity against human H460 cells harboring PIK3CA mutant assessed as growth inhibition after 4 days by CellTiter-Glo luminescent cell viability assay; type: functional, cell-based; settings: NCI-H460, 96 h; how it was run: as §1
[10] = Efflux ratio of apparent permeability across basolateral to apical side over apical to basolateral side in human Caco2 cells; type: ADME, cell-based; settings: Caco-2
[11] = biological target: T1, Phosphatidylinositol 4,5-bisphosphate 3-kinase catalytic subunit delta isoform (Homo sapiens, UniProt O00329); assay: Inhibition of PI3Kdelta (unknown origin) using PIP2/PS as substrate after 1 hr by luciferase-based luminescence assay
T1 sequence (O00329 whole entry): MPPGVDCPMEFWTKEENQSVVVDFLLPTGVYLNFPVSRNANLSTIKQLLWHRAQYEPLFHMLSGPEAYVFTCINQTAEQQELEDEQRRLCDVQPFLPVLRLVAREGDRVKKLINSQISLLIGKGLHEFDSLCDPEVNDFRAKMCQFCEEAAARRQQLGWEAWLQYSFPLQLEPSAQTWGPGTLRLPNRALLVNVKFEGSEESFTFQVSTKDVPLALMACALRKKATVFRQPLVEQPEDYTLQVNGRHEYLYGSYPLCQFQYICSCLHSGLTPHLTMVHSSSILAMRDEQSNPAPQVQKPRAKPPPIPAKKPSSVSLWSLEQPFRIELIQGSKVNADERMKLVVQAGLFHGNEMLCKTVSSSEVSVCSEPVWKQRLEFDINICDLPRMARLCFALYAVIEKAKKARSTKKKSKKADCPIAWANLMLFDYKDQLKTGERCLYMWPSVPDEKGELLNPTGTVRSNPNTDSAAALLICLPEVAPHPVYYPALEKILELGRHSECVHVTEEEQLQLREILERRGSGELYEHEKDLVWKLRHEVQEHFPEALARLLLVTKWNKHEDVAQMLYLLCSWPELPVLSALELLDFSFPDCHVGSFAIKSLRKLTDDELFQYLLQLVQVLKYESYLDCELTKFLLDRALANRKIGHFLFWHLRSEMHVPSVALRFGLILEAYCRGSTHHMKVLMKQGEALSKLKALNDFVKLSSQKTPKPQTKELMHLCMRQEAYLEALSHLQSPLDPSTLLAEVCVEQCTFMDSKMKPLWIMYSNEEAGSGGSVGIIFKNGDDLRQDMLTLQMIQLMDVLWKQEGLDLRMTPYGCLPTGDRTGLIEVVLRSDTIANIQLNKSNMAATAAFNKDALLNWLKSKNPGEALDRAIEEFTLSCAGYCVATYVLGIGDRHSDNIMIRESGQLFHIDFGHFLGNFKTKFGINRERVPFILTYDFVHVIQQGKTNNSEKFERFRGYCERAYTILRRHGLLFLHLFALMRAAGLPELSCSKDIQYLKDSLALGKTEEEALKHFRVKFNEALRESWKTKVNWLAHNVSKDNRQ

SK-OV-3 = assay: Cytotoxicity against human SKOV3 cells harboring PIK3CA mutant assessed as growth inhibition after 4 days by CellTiter-Glo luminescent cell viability assay; type: functional, cell-based; settings: SK-OV-3, 96 h; how it was run: as §1

Sequence of Phosphatidylinositol 4,5-bisphosphate 3-kinase catalytic subunit alpha isoform (P42336 whole entry, canonical isoform): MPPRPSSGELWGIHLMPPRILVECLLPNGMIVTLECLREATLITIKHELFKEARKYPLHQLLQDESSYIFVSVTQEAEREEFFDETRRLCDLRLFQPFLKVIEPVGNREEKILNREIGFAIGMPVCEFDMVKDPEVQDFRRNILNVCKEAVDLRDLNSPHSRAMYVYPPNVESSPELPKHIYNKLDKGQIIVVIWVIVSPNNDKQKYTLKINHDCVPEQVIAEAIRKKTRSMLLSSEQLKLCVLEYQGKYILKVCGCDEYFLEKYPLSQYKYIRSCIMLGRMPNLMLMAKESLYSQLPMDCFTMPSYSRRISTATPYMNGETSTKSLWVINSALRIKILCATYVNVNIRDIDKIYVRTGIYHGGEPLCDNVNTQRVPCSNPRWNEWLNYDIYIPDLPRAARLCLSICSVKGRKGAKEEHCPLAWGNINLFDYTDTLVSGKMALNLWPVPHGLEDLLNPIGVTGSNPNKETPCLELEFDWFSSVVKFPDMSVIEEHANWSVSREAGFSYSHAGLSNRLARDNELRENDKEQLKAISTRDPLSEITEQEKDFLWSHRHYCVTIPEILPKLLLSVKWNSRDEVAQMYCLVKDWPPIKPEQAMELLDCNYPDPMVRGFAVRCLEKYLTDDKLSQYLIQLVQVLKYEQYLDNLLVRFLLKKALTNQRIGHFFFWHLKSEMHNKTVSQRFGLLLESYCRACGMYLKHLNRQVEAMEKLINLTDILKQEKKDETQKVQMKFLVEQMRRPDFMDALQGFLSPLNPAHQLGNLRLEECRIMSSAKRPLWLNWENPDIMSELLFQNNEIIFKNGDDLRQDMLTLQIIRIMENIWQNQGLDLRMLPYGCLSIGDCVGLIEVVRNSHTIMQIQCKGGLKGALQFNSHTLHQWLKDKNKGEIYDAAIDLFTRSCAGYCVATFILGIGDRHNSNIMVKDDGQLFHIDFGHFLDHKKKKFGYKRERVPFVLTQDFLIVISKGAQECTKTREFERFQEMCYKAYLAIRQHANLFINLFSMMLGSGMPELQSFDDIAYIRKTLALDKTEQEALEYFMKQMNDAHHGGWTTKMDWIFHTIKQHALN
Sequence of Phosphatidylinositol 4,5-bisphosphate 3-kinase catalytic subunit beta isoform (P42338 whole entry, canonical isoform): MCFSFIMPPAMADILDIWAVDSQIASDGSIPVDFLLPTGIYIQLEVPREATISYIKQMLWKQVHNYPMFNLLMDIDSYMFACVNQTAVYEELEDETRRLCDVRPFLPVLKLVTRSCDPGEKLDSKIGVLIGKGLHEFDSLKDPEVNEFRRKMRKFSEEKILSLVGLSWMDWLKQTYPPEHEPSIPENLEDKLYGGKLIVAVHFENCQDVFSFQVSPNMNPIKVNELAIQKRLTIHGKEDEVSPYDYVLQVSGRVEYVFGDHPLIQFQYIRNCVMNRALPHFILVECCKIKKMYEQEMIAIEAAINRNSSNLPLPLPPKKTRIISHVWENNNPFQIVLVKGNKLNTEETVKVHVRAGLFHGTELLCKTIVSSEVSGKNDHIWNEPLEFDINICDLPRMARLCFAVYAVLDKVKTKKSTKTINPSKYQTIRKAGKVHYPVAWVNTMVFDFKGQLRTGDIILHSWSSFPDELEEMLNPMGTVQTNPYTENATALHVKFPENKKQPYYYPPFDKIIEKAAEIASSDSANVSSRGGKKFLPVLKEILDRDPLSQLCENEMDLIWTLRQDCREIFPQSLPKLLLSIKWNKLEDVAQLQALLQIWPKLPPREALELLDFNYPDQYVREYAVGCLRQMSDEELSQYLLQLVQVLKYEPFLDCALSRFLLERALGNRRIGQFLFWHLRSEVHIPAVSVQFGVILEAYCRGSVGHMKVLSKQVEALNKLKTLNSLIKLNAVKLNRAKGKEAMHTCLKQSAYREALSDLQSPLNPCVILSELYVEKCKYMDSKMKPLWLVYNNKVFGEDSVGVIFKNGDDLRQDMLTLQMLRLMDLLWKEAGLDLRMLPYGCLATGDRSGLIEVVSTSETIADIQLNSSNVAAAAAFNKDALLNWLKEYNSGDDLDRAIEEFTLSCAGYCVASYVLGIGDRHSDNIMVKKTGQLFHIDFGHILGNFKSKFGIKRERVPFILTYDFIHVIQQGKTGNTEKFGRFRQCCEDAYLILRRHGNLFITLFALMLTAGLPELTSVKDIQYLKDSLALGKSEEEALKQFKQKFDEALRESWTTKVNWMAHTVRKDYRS
Sequence of Phosphatidylinositol 4,5-bisphosphate 3-kinase catalytic subunit gamma isoform (P48736 whole entry, canonical isoform): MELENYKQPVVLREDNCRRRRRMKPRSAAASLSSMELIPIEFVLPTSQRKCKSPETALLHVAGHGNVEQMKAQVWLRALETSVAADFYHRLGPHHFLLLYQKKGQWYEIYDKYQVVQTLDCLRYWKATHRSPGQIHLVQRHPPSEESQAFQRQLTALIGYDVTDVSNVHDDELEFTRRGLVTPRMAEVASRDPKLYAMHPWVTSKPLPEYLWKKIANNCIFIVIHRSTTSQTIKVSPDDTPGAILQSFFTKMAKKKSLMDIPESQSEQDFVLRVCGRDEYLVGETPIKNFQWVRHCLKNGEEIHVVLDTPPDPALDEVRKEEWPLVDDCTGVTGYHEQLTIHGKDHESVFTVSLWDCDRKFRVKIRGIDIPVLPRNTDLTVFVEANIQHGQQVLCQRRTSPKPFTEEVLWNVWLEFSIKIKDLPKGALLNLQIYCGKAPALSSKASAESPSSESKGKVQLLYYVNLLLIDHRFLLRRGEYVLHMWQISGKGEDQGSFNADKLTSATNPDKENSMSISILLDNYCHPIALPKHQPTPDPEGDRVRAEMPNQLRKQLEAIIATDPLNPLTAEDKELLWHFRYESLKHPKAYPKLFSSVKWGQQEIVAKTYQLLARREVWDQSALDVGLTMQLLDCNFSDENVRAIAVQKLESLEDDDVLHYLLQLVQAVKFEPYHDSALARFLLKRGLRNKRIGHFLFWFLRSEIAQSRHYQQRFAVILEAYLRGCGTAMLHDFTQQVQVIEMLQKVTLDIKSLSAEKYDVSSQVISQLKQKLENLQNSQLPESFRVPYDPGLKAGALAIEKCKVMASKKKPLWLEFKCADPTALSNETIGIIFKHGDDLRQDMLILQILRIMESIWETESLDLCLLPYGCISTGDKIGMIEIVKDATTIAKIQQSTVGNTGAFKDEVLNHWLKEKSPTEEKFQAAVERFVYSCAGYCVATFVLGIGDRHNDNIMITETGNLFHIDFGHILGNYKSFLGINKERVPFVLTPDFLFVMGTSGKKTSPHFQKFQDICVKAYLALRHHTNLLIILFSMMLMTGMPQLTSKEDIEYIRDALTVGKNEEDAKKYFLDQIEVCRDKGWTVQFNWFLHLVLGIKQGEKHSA

SMILES | IC50 [1] [nM] | IC50 [2] [nM] | Ratio IC50 (Homo sapiens) | other results
COc1ncc(-c2cc3c(-c4ccncc4)ncnc3s2)cc1F | > 2500 |  |  | 
COc1ncc(-c2ccc3nncc(-c4ccncc4)c3c2)cc1NS(=O)(=O)c1ccc(F)cc1F | 0.27 | 21.6 | 80 | 
O=S(=O)(Nc1cc(-c2cc3c(-c4ccncc4)ncnc3s2)cnc1Cl)c1ccc(F)cc1 | 0.3 | 43.7 | 146 | 
Cc1ncc(-c2cc3c(-c4ccncc4)ncnc3s2)cc1NS(=O)(=O)c1ccc(F)cc1F | 1.7 | 345 | 203 | 
COc1ncc(-c2ccc3ncnc(-c4ccncc4)c3c2)cc1NS(=O)(=O)c1ccc(F)cc1F | 0.095 | 0.2 | 2.1 | 
COc1ncc(-c2cc3c(-c4ccncc4)ncnc3s2)cc1NS(=O)(=O)c1ccc(F)cc1F | 2.07 | 218 | 105 | IC50 (NCI-H1975): 1070 nM; IC50 [3]: 22.5 nM; IC50 (A549): 3180 nM; IC50 (U-87 MG): 4400 nM; Papp A→B at 1.5 h, 10 µM [4]: 5.6 ×10⁻⁶ cm/s; Papp at 5 h [5]: 8 ×10⁻⁶ cm/s; IC50 [6]: 84.6 nM; Papp B→A at 1.5 h, 10 µM [7]: 4.5 ×10⁻⁶ cm/s; IC50 (T47D): 660 nM; IC50 [8]: 21.1 nM; IC50 [9]: 420 nM; efflux ratio [10]: 0.8; IC50 [11]: 13.3 nM; IC50 (SK-OV-3): 3740 nM
O=S(=O)(Nc1cc(-c2cc3c(-c4ccncc4)ncnc3s2)cnc1Cl)c1ccc(Cl)s1 | 0.15 | 25.8 | 172 | 
COc1ccc(-c2cc3c(-c4ccncc4)ncnc3s2)cn1 | 1230 |  |  | 
COc1ncc(-c2ccc3nccc(-c4ccncc4)c3c2)cc1NS(=O)(=O)c1ccc(F)cc1F | 0.1 | 0.75 | 7.5 | 
COc1ncc(-c2cnc3nc(N)nc(-c4ccncc4)c3c2)cc1NS(=O)(=O)c1ccc(F)cc1F |  |  | 0.52 | 
COc1ncc(-c2cc3c(-c4ccncc4)ccnc3cn2)cc1NS(=O)(=O)c1ccc(F)cc1F | 1.02 | 3.04 | 3 | 
COc1ncc(-c2cc3c(-c4ccncc4)ncnc3s2)cn1 | 3490 |  |  | 
O=S(=O)(Nc1cc(-c2cc3c(-c4ccncc4)ncnc3s2)cnc1Cl)c1ccc(F)cc1F | 0.23 | 53.6 | 233 | IC50 (NCI-H1975): 2200 nM; IC50 [3]: 3.6 nM; IC50 (A549): 8440 nM; IC50 (U-87 MG): 4430 nM; Papp A→B at 1.5 h, 10 µM [4]: 4.8 ×10⁻⁶ cm/s; Papp at 5 h [5]: 7 ×10⁻⁶ cm/s; Papp B→A at 1.5 h, 10 µM [7]: 6.9 ×10⁻⁶ cm/s; IC50 (T47D): 1520 nM; IC50 [8]: 10.2 nM; IC50 [9]: 2940 nM; efflux ratio [10]: 1.4; IC50 [11]: 3.1 nM; IC50 (SK-OV-3): 5200 nM
COc1ncc(-c2cnc3nccc(-c4ccncc4)c3c2)cc1NS(=O)(=O)c1ccc(F)cc1F | 34.7 | 66.7 | 1.9 | 
COc1ncc(-c2cc3c(-c4ccncc4)ncnc3s2)cc1NS(C)(=O)=O | 43.1 |  |  | 
COc1ncc(-c2cc3c(-c4ccncc4)ncnc3s2)cc1NS(=O)(=O)c1ccc(C#N)cc1 | 3.6 | 363 | 100 | 
COc1ncc(-c2cc3c(-c4ccncc4)ncnc3s2)cc1NS(=O)(=O)c1ccc(C(F)(F)F)cc1 | 17 |  |  | 
COc1ncc(-c2ccc3nc(N)nc(-c4ccncc4)c3c2)cc1NS(=O)(=O)c1ccc(F)cc1F | 0.07 | 0.29 | 4.1 | 
COc1ncc(-c2sc3ncnc(-c4ccncc4)c3c2C)cc1NS(=O)(=O)c1ccc(F)cc1F | 72.3 |  |  | 
COc1ncc(-c2cc3c(-c4ccncc4)ncnc3s2)cc1NS(=O)(=O)c1ccc(Cl)s1 | 1.3 | 67.9 | 52 | 
COc1ncc(-c2cnc3ncnc(-c4ccncc4)c3c2)cc1NS(=O)(=O)c1ccc(F)cc1F | 51.7 | 62.3 | 1.2 | 

Source: ChEMBL document CHEMBL3576869 (ACS Med Chem Lett, 2015)
